Structures can show the parent of a compound that is named as a salt. Activity calls are given as the source filed them. No cut-off for these calls is given here.
How the values were obtained:
[1] = system: HEL; assay: Antiproliferative activity against human HEL cells after 48 hrs by MTT assay; type: functional, cell-based
[2] = Cytotoxicity against human breast cancer cells; type: functional; settings: Cancer cell lines; for CC50: read-out: pLC50 (the source's name) (converted); for TGI: read-out: pTGI (converted)
Method in brief: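 MTT cytotoxicity assay in breast cancer cell lines; proliferation expressed as percent growth inhibition relative to vehicle-treated control cells; IC50 reported.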

[3] = Inhibition of plasma membrane electron transport pathway in mitochondrial gene-knockout human HL60p'0 cells by WST1 reduction assay
Method in brief: (§1)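 Cells at 10^5 per well in 0.1 ml pretreated 30 min with compound in DMSO (<0.1% final), then WST-1/mPMS added (final 500 µM and 20 µM); WST-1 reduction followed in real time at 450 nm; averages ± S.E.M. of four independent experiments.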

[4] = Cytotoxicity against human central nervous system cancer cells; type: functional; settings: Cancer cell lines; for CC50: read-out: pLC50 (the source's name) (converted); for TGI: read-out: pTGI (converted)
Method in brief: (§2)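 NCI 60-cell-line human tumour screen, with subpanels for leukemia, melanoma, lung, colon, kidney, ovary, breast, prostate and CNS. Compounds were dissolved in DMSO and tested at five ten-fold dilutions, highest 10^-4 M (10^-3 M for some). Endpoints were GI50, TGI and LC50, reported as negative log molar. Some compounds were assayed once, others two or three times.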

[5] = system: B1647; assay: Antiproliferative activity against human B1647 cells after 48 hrs by MTT assay; type: functional, cell-based
[6] = Cytotoxicity against human prostate cancer cells; type: functional; settings: Cancer cell lines; for CC50: read-out: pLC50 (the source's name) (converted); for TGI: read-out: pTGI (converted); method in brief: as §2
[7] = Inhibition of plasma membrane electron transport pathway in human HL60 cells by WST1 reduction assay; type: cell-based; settings: HL-60; method in brief: as §1
[8] = Cytotoxicity against human leukemia cells; type: functional; settings: Leukemia cell; for TGI: read-out: pTGI (converted); for CC50: read-out: pLC50 (the source's name) (converted); method in brief: as §2
[9] = Cytotoxicity against human melanoma cells; type: functional; settings: Melanoma cell; for CC50: read-out: pLC50 (the source's name) (converted); for TGI: read-out: pTGI (converted)
[10] = Cytotoxicity against human Non-small cell lung carcinoma cells; type: functional; settings: for CC50: read-out: pLC50 (the source's name) (converted); for TGI: read-out: pTGI (converted); method in brief: as §2
[11] = system: Mo7e; assay: Antiproliferative activity against human Mo7e cells after 48 hrs by MTT assay; type: functional, cell-based
[12] = Cytotoxicity against human renal cancer cells; type: functional; settings: Cancer cell lines; for CC50: read-out: pLC50 (the source's name) (converted); for TGI: read-out: pTGI (converted); method in brief: as §2
[13] = Cytotoxicity against human colon cancer cells; type: functional; settings: Cancer cell lines; for CC50: read-out: pLC50 (the source's name) (converted); for TGI: read-out: pTGI (converted); method in brief: as §2
[14] = Cytotoxicity against human ovarian cancer cells; type: functional; settings: Cancer cell lines; for CC50: read-out: pLC50 (the source's name) (converted); for TGI: read-out: pTGI (converted)
[15] = Inhibition of plasma membrane electron transport pathway in human HL60 cells at 200 uM by WST1 reduction assay; type: cell-based; settings: HL-60

| SMILES | Activity [1] | GI50 [2] [µM] | TGI [2] [µM] | IC50 [3] [µM] | GI50 [4] [µM] | CC50 [4] [µM] | TGI [4] [µM] | Activity [5] | GI50 [6] [µM] | IC50 [7] [µM] | GI50 [8] [µM] | GI50 [9] [µM] | CC50 [9] [µM] | TGI [9] [µM] | GI50 [10] [µM] | TGI [10] [µM] | Activity [11] | GI50 [12] [µM] | GI50 [13] [µM] | GI50 [14] [µM] | further results |
| --- | --- | --- | --- | --- | --- | --- | --- | --- | --- | --- | --- | --- | --- | --- | --- | --- | --- | --- | --- | --- | --- |
| O=C1Nc2ccc(F)cc2/C1=C\c1cccc(/C=C2/C(=O)Nc3ccc(F)cc32)n1 | Active | 2.95 | 14.5 | > 117 | 3.8 | 53.7 | 11.5 | Active | 3.47 | > 117 | 1.17 | 2.04 | 36.3 | 4.9 | 7.24 | 26.3 | Active | 4.17 | 2.14 | 4.17 | CC50 [2]: 50.1 µM; CC50 [6]: 74.1 µM; TGI [6]: 12.3 µM; TGI [8]: 7.76 µM; CC50 [10]: 79.4 µM; CC50 [12]: 51.3 µM; TGI [12]: 12.9 µM; CC50 [13]: 39.8 µM; TGI [13]: 5.37 µM; CC50 [14]: 81.3 µM |
| O=c1[nH]/c(=C\c2c[nH]c3ccccc23)c(=O)[nH]/c1=C\c1c[nH]c2ccccc12 | Active | 64.6 | – | > 117 | 64.6 | – | – | Active | – | > 117 | – | 55 | – | – | 97.7 | – | Active | 70.8 | – | – | Activity [15]: inactive |
| CC[C@]1(O)C[C@H]2CN(CCc3c([nH]c4ccccc34)[C@@](C(=O)OC)(c3cc4c(cc3OC)N(C=O)[C@H]3[C@@](O)(C(=O)OC)[C@H](OC(C)=O)[C@]5(CC)C=CCN6CC[C@]43[C@@H]65)C2)C1 [VINCRISTINE SULFATE] | – | 0.316 | – | – | 0.126 | 200 | – | – | 0.126 | – | 0.1 | 0.158 | – | – | 0.251 | – | – | 0.316 | 0.1 | 0.316 | CC50 [2]: 316 µM; CC50 [6]: 316 µM; CC50 [8]: 631 µM; CC50 [12]: 251 µM; CC50 [13]: 79.4 µM; CC50 [14]: 316 µM |
| O=C1Nc2ccccc2/C1=c1/[nH]c(=O)/c(=C2/C(=O)Nc3ccccc32)[nH]c1=O | – | 85.1 | – | – | 74.1 | – | – | – | – | – | – | – | – | – | 85.1 | – | – | 83.2 | – | 97.7 | – |
| Cc1cc2c(cc1O)/C(=C\c1cccc(/C=C3/C(=O)Nc4cc(C)c(O)cc43)n1)C(=O)N2 | Active | 70.8 | 87.1 | > 117 | – | – | – | Active | 66.1 | > 117 | 27.5 | 87.1 | – | – | 85.1 | – | Active | 67.6 | 72.4 | 75.9 | – |
| O=C1Nc2ccc(Br)cc2/C1=C\c1cccc(/C=C2/C(=O)Nc3ccc(Br)cc32)n1 | – | 6.17 | 18.2 | – | 3.72 | 40.7 | 14.1 | – | 6.46 | – | – | 10 | 52.5 | 23.4 | 11 | 28.2 | – | 7.94 | 10.5 | 9.77 | CC50 [2]: 53.7 µM; CC50 [6]: 55 µM; TGI [6]: 20.9 µM; CC50 [10]: 63.1 µM; CC50 [12]: 51.3 µM; TGI [12]: 21.9 µM; CC50 [13]: 52.5 µM; TGI [13]: 24.5 µM; CC50 [14]: 58.9 µM; TGI [14]: 25.7 µM |
| COc1cc2c(cc1C)NC(=O)/C2=C/c1cccc(/C=C2/C(=O)Nc3cc(C)c(OC)cc32)n1 | Active | 74.1 | 93.3 | > 117 | 89.1 | – | – | Active | 33.9 | > 117 | 4.37 | 79.4 | – | – | 83.2 | – | Active | 52.5 | 49 | 89.1 | CC50 [8]: 91.2 µM; TGI [8]: 60.3 µM |
| O=C1Nc2ccc(S(=O)(=O)O)cc2/C1=C\c1cccc(/C=C2/C(=O)Nc3ccc(S(=O)(=O)O)cc32)n1 | – | – | – | – | – | – | – | – | – | – | 93.3 | 95.5 | – | – | – | – | – | 85.1 | – | – | – |
| O=C(O)CCC(=O)c1ccc2c(c1)/C(=C\c1cccc(/C=C3/C(=O)Nc4ccc(C(=O)CCC(=O)O)cc43)n1)C(=O)N2 | – | – | – | – | 30.2 | – | 61.7 | – | – | – | 15.5 | – | – | – | – | – | – | – | – | – | – |
| COc1ccc2[nH]cc(/C=c3\[nH]c(=O)/c(=C/c4c[nH]c5ccc(OC)cc45)[nH]c3=O)c2c1 | – | 79.4 | – | – | – | – | – | – | – | – | – | 72.4 | – | – | – | – | – | – | – | 89.1 | – |
| CN(C)c1ccc2c(c1)/C(=C\c1cccc(/C=C3/C(=O)Nc4ccc(N(C)C)cc43)n1)C(=O)N2 | Active | 6.03 | 69.2 | > 117 | 4.37 | 89.1 | 44.7 | Active | 3.55 | > 117 | 2.34 | 4.37 | 60.3 | 30.2 | 5.25 | 43.7 | Active | 8.71 | 6.76 | 7.59 | Activity [15]: inactive; TGI [6]: 29.5 µM; TGI [8]: 9.55 µM; TGI [13]: 38.9 µM |
| CN1C(=O)/C(=C/c2cccc(/C=C3/C(=O)N(C)c4ccccc43)n2)c2ccccc21 | Active | 8.91 | 33.1 | > 117 | 7.59 | 50.1 | 29.5 | Active | 13.5 | > 117 | 3.09 | 4.9 | 43.7 | 22.4 | 12 | 30.2 | Active | 10 | 10 | 10 | Activity [15]: inactive; CC50 [12]: 46.8 µM; TGI [12]: 23.4 µM; TGI [13]: 28.2 µM; TGI [14]: 29.5 µM |
| O=C1Nc2ccc(C(=O)O)cc2/C1=C\c1cccc(/C=C2/C(=O)Nc3ccc(C(=O)O)cc32)n1 | Active | – | – | > 117 | 72.4 | – | 87.1 | Active | – | > 117 | 6.17 | – | – | – | – | – | Active | – | – | – | Activity [15]: inactive; CC50 [8]: 34.7 µM; TGI [8]: 21.4 µM |
| COc1ccc2c(c1)/C(=C\c1cccc(/C=C3/C(=O)N(C)c4ccc(OC)cc43)n1)C(=O)N2C | – | 1.62 | – | – | 3.24 | – | 14.8 | – | 2.09 | – | 38 | 1.05 | 8.91 | 3.8 | 2.45 | 19.1 | – | 1.51 | 1.45 | 2.57 | CC50 [2]: 63.1 µM; CC50 [10]: 74.1 µM; CC50 [12]: 20.9 µM; TGI [12]: 5.25 µM; CC50 [13]: 11.7 µM; TGI [13]: 3.39 µM |
| CC(=O)n1c(=O)/c(=C/c2c[nH]c3ccccc23)n(C(C)=O)c(=O)/c1=C/c1c[nH]c2ccccc12 | Active | 66.1 | – | > 117 | 75.9 | – | – | Active | – | > 117 | 93.3 | 87.1 | – | – | 85.1 | – | Active | 29.5 | – | 79.4 | Activity [15]: inactive |
| O=C1Nc2ccccc2/C1=C\c1cccc(/C=C2/C(=O)Nc3ccccc32)n1 | – | 0.49 | – | – | 0.575 | 7.08 | 1.82 | – | 0.631 | – | 0.234 | 0.302 | 4.68 | 0.933 | 0.813 | 3.16 | – | – | 0.282 | 0.589 | CC50 [2]: 57.5 µM; CC50 [6]: 24.5 µM; TGI [6]: 2.69 µM; TGI [8]: 1.95 µM; CC50 [10]: 22.4 µM; CC50 [12]: 5.37 µM; TGI [12]: 1.62 µM; CC50 [13]: 6.46 µM; TGI [13]: 0.776 µM; CC50 [14]: 6.61 µM; TGI [14]: 1.78 µM |
| O=C1Nc2cc(Cl)ccc2/C1=C\c1cccc(/C=C2/C(=O)Nc3cc(Cl)ccc32)n1 | Active | 2.29 | 13.5 | > 117 | 2.24 | 36.3 | 7.76 | Active | 3.39 | > 117 | 1.45 | 1.78 | 21.4 | 6.17 | 3.72 | 14.8 | Active | 1.07 | 1.74 | 3.02 | CC50 [2]: 52.5 µM; CC50 [6]: 70.8 µM; TGI [6]: 40.7 µM; CC50 [8]: 95.5 µM; TGI [8]: 8.13 µM; CC50 [10]: 57.5 µM; CC50 [12]: 20 µM; TGI [12]: 3.31 µM; CC50 [13]: 25.1 µM; TGI [13]: 4.9 µM; CC50 [14]: 63.1 µM; TGI [14]: 19.5 µM |

— ChEMBL document CHEMBL1155808, “Antitumor activity of bis-indole derivatives” (J Med Chem, 2008)
